Data reported in ChEMBL document CHEMBL2407083, “Design and synthesis of novel 4-(4-oxo-2-arylthiazolidin-3-yl)benzenesulfonamides as selective inhibitors of carbonic anhydrase IX over I and II with potential anticancer activity” (Eur J Med Chem, 2013).
Converted amounts (≈) assume the structure as drawn. The source made the active and inactive calls. No cut-off for these calls is given here.

What was measured:
MDA-MB-231 = assay: Cytotoxicity against human MDA-MB-231 cells after 48 hrs by MTT assay; conditions: MDA-MB-231, 48 h
DU-145 = assay: Cytotoxicity against human DU145 cells after 48 hrs by MTT assay; conditions: DU-145, 48 h
COLO 205 [1] = assay: Cytotoxicity against human COLO205 cells after 48 hrs by MTT assay; conditions: COLO 205, 48 h
Carbonic anhydrase 9 = Carbonic anhydrase 9 (Homo sapiens, UniProt Q16790); assay: Inhibition of carbonic anhydrase 9 (unknown origin) preincubated for 15 mins by stopped flow CO2 hydration assay
Mus musculus [2] = assay: Toxicity in Swiss albino mouse DLA-induced solid tumor model assessed as increase in body weight at 50 mg/kg, po administered on days 3rd, 5th, 7th, 10th, 12th, and 14th of tumor inoculation measured on day 30 (reference value: 13.79%); type: organism-based; set-up: dose 50 mg/kg, route oral; conditions: in vivo
COLO 205 [3] = assay: Induction of apoptosis in human COLO205 cells assessed as chromatin condensation at IC50 after 48 hrs using acridine orange and ethidium bromide staining by fluorescence microscopic analysis; type: functional, cell-based
Procedure, shortened: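 COLO-205 cells seeded at 10⁵ cells/ml, grown 24 h, then treated for 48 h. Cells collected by trypsinization, centrifuged at 129 g for 5 min, and washed with PBS. Stained with a 1:1 acridine orange/ethidium bromide mix and examined by fluorescence microscopy against control cells.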

COLO 205 [4] = assay: Induction of apoptosis in human COLO205 cells assessed as nuclear condensation at IC50 after 48 hrs using Hoechst 33258 staining by fluorescence microscopic analysis; type: functional, cell-based
Procedure, shortened: (§1)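 COLO-205 cells plated at 10⁵ cells/ml and grown to 70-80% confluency, then treated for 48 h. Fixed in 4% formaldehyde for 30 min at RT and stained with Hoechst 33258 for 15 min at RT. After three PBS washes, examined by inverted fluorescence microscopy (ex 340-380 nm, em 465 nm) against untreated control cells.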

Mus musculus [5] = assay: Antitumor activity in Swiss albino mouse DLA-induced solid tumor model assessed as reduction in tumor volume at 50 mg/kg, po administered on days 3rd, 5th, 7th, 10th, 12th, and 14th of tumor inoculation measured on day 30; type: functional; set-up: scale not given: the % may be the effect or the level left
Procedure, shortened: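 Male Swiss albino mice (6-8 weeks, 29 ± 2 g) received DLA cells, 1 × 10⁶/mouse, subcutaneously into the right hind limb. Dosing by mouth in 0.25% CMC suspension. A vernier caliper gave tumor diameter every third day from day 3, and V = 4/3πr₁²×r₂. Percent inhibition is against vehicle control on day 30. Six mice per group.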

COLO 205 [6] = assay: Induction of apoptosis in human COLO205 cells assessed as DNA fragmentation at IC50 after 48 hrs using Hoechst 33258 staining by fluorescence microscopic analysis; type: functional, cell-based; procedure, shortened: as §1

Ki (Carbonic anhydrase 9)	SMILES	IC50 (MDA-MB-231)	IC50 (DU-145)	IC50 (COLO 205 [1])	Activity (Mus musculus [2])	Activity (COLO 205 [3])	Activity (COLO 205 [4])	Activity (Mus musculus [5])	Activity (COLO 205 [6])
4.7 nM	NS(=O)(=O)c1ccc(N2C(=O)CSC2c2ccc(Cl)cc2)cc1 (stereo not given)	7.16 µg/mL (≈ 19.4 µM)	29.3 µg/mL (≈ 79.4 µM)	15.4 µg/mL (≈ 41.7 µM)	–	–	–	–	–
13.5 nM	NS(=O)(=O)c1ccc(N2C(=O)CSC2c2ccc(Br)cc2)cc1 (stereo not given)	17.5 µg/mL (≈ 42.3 µM)	35.1 µg/mL (≈ 84.9 µM)	23.1 µg/mL (≈ 55.8 µM)	–	–	–	–	–
21.2 nM	NS(=O)(=O)c1ccc(N2C(=O)CSC2c2ccccc2)cc1 (stereo not given)	23.9 µg/mL (≈ 71.4 µM)	39.2 µg/mL (≈ 117 µM)	30.6 µg/mL (≈ 91.5 µM)	–	–	–	–	–
19.4 nM	NS(=O)(=O)c1ccc(N2C(=O)CSC2c2cccc(Br)c2)cc1 (stereo not given)	12.4 µg/mL (≈ 30 µM)	30.1 µg/mL (≈ 72.9 µM)	16.9 µg/mL (≈ 40.9 µM)	–	–	–	–	–

The next lines start with the molecule.

SMILES	Ki (Carbonic anhydrase 9)	IC50 (MDA-MB-231)	IC50 (DU-145)	IC50 (COLO 205 [1])	Activity (Mus musculus [2])	Activity (COLO 205 [3])	Activity (COLO 205 [4])	Activity (Mus musculus [5])	Activity (COLO 205 [6])
NS(=O)(=O)c1ccc(N2C(=O)CSC2c2ccccc2F)cc1 (stereo not given)	44.4 nM	25.9 µg/mL (≈ 73.4 µM)	38.6 µg/mL (≈ 110 µM)	34.7 µg/mL (≈ 98.4 µM)	–	–	–	–	–
NS(=O)(=O)c1ccc(N2C(=O)CSC2c2cccc(Cl)c2)cc1 (stereo not given)	2.2 nM	5.81 µg/mL (≈ 15.8 µM)	23.9 µg/mL (≈ 64.9 µM)	5.03 µg/mL (≈ 13.6 µM)	4.09%	Active	Active	64.83%	Active
NS(=O)(=O)c1ccc(N2C(=O)CSC2c2ccc(F)cc2)cc1 (stereo not given)	37.4 nM	22.7 µg/mL (≈ 64.4 µM)	37.1 µg/mL (≈ 105 µM)	31.4 µg/mL (≈ 89 µM)	–	–	–	–	–
NS(=O)(=O)c1ccc(N2C(=O)CSC2c2ccccc2Br)cc1 (stereo not given)	9.2 nM	20.6 µg/mL (≈ 49.9 µM)	35 µg/mL (≈ 84.7 µM)	27.5 µg/mL (≈ 66.5 µM)	–	–	–	–	–
NS(=O)(=O)c1ccc(N2C(=O)CSC2c2cccc(F)c2)cc1 (stereo not given)	53.1 nM	21.4 µg/mL (≈ 60.6 µM)	39.1 µg/mL (≈ 111 µM)	29.8 µg/mL (≈ 84.7 µM)	–	–	–	–	–
NS(=O)(=O)c1ccc(N2C(=O)CSC2c2ccccc2Cl)cc1 (stereo not given)	7.7 nM	13.6 µg/mL (≈ 36.8 µM)	33.3 µg/mL (≈ 90.2 µM)	19.5 µg/mL (≈ 52.9 µM)	–	–	–	–	–
